In the RNAGym collection of RNA variant scans (doi:10.1126/science.aae0568) one finds yeast fitness data, which are given here for 75 variants.

Variants at the floor of the assay were thinned out.

The labels stand for the following.
B1: tRNA (parent)
chain: GUUCCGUUGGCGUAAUGGUAACGCGUCUCCCUCCUAAGGAGAAGACUGCGGGUUCGAGUCCCGUACGGAACG

The variants in the data set derive from B1. The experiment in a line: yeast fitness relative to wild type (ratio to wild type); higher = fitter; tRNA-Arg(CCU), competitive growth, 37 C, YPD. An outline of the steps: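 Amplicons of the tRNA-Arg(CCU) gene were sequenced, 100-nucleotide paired-end, from the start population and from each end population of a pooled yeast competition. The competition, in six parallel replicates, lasted 24 hours in YPD at 37°C. Fitness relative to wild type was calculated from changes in genotype frequencies. Genotypes had to have ≥ 100 starting reads, and estimates < 0.5 were set to 0.5.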
Take GUUCCGUUGGCGUAACGGUAACGCGUCUCCCUCCCAAGGAGAAGACUGCGGGUUCGAGUCCCGUACGGAACG: the yeast fitness is 0.609.
In the case of GUUCCGUUGGCGUCAUGGUAACGCCUCUCCCUCCUAAGGAGAAGACUACGGGUUCGAGUCCCGUACGGAACG, the yeast fitness was 0.608.
As to GUUCCGUUGGCGUAAUGGUAACGCGUCUCCCUCCUAAGUAGAAGACUGCGGGUUCGAGUCCCGUACGGAACG, the yeast fitness came out at 1.
With GUUCCGUUGGCGUAAUGGAAACGCGUCUCCCUCCUAAGGCGAAGACUGCGGGUUAGAGUCCCGUAAGGAACG, the yeast fitness was not above 0.5.
For GUUCCGUUGGCGUAAUGGUAACGCGUCUCCCUCAUAAGGAGAAGAUUGCGGGUUCGAGUCCCGUACGGAACG, the yeast fitness came to 0.615.
Turning to GUUCCGUUGGCAUAAUGGUAACGCGUCUCGCUCCUAAGGCGAAGACUGCGGGUUCGAGUCCCGUACGGAACG, the yeast fitness is not above 0.5.
In the case of GUUCCGUUGGCGUAAUGGUUACGCGUCUCCCUCCUUAGGAGAACACUGCGGGUUCGAGUCCCGUACGGAACG, the yeast fitness was not above 0.5.
Consider GUUCCGUUAGCGUAAUGGUAACGCGUCUCCCUCCUAAGGAGAAGACUGCGGGUUGGAGUCCCGAACGGAACG, for which the yeast fitness is not above 0.5.
Take GUUUCGUAGGCGCAAUGGUAACGCGUCUCCCUCCUAGGGAGAAGAAUGCGGGUUCGAGUCCCGUACGGAACG: the yeast fitness was not above 0.5.
With GUUCCGUUGCCGUAAUGGUUACGCGUUUUCCUCCUAAGGUGAAGACUGCGGGUUCGAGUCCCGUAUGGAACG, the yeast fitness was not above 0.5.
As for GUUCCGUUGGCGUAAUGCUAACGCGUCUCCCUGCUCAGGAGAAGAAUGCGGGUUCGAGUCCCGUACGGAACG, the yeast fitness was not above 0.5.
In the case of GUUCCGUUGGGGUAAUGGUAGCGCGUCUCCCUCCUAAGGGGAAGACUGCGGGUUCGAAUCCGGUACGGAACG it was not above 0.5; in that of GUUCCGUUGGCGUAAUGGUAACGCGUUUCCCUCCUAGGGAAAAGACUGCCGGUUCGAGUCCCGUACGGAACG, 0.649.
In the case of GUUCCGUUGGCGUAAUGGUGACGCGUCUCCGUCCUAAGGAGAAGACUGCGGGUUCGAGUGCCCUACGGAACG it was not above 0.5; in that of GUUCCGUUGGCGUAAUGGUAACGCGUCCCCCUCCUAAAGCGAAGGCUACGGGUUCGAGUCCCGUACGGAACG, not above 0.5; in that of GUUCCGUUGGCGUAAUGGUAACGCCUCUCCCUCUUAAGGAGAAGACUGCGGGUUCAAGUCCCGUACGGAACG, not above 0.5.
In the case of GUUCUGUUGGCGUAAUGGUAUCGCGUCUCCGUCCUACGGAGAAGACUGCGGGUUCGAGUCCCGUAUGGAACG it was 0.51; in that of GUUCCGUUGGGGUAAUGGUAACGCGUCUCCCUCCUAAGGAGCAGACAGCGGGUUCGAGUCCCCUACGGCACG, not above 0.5; in that of GUUCCGUUGGCGUAAUGGUAACGCGUCUCCCUCCUAAGGAGAAGACUAUGGGUUCGAGUCCCGUGCGGAACG, 0.743.
Consider GUUCAGUUGGCGUAAUGGUAACGCGUCUCCCUCCUAAGGAACAGACUGCCGGUUCGAGUCCCGUACGGAGCG, for which the yeast fitness came out at 0.502.
In the case of GUUCCGUUGGCGUAAUGGUAACGCGUCUCCCUCGUAAGGCGAUGACUGCGGGUUCGAGUCCCGUACGGAACG, the yeast fitness was not above 0.5.
With GUUCCGUUGGCGUAAUAGUAACGCGUCUCACUCCUAAGGAGAAGACUGCGGGUUCGAGUCCCGUAUGGAGCG, the yeast fitness is not above 0.5.
With GUUCCGUUGGCGUAAUGGUAACGCGUCUCCCUCCUAAGGCGCAGACUGCGGGUUCGAGUCCCGUACGGAACG, the yeast fitness stood at 0.619.
Take GUUCCGUUGGCGUCAUGGUAACGCGUCUCCCUCCUAAGGAGAAGACUGCGGGAUCGAGUCCCGUCCGGAGCG: the yeast fitness came to 0.587.
As for GUUCCGUUGGCGUAAUGGUAACGCGUGUCCGUCCUAAGGAGAAGACUGCGGGUUCGAGUCACGUACGGAACG, the yeast fitness was determined as 0.693.
As for GUUCCGAUGGCGUAAUAGUAACGCGUCUCCCUCCUAAGGAGAAGACUGCGGGUUCGAGACCCGUACGGAACG, the yeast fitness was not above 0.5.
On to GUUCCGUUGGCGUAAUAGUAAUGCGUCUCCCACUUAGGGUGAAGACUGCGGGUUCGAGUCCAAUACGGAACG, for which the yeast fitness was 0.512.
As to GAUCCGUUGGGGUAAUGGUAACGCGUGUCCCUCCUAAGGAGAAGACUGCGGGUACGAGUCCCGUACGGAACG, the yeast fitness is not above 0.5.
As for GUUCCGAUGGCGUAAUGGUAACCCGUCUCCCUCCUAAGGAGAAGACUGCGGGUUCGAGUCCCGUAUGGAACG, the yeast fitness is not above 0.5.
In the case of GUUGCGUUGGCGUAAUGGUAACGCGUCUCCGGCCUAAGGAGAAGACUGCGGGUUCGAGUCCCGUACGGAACG it was not above 0.5; in that of GUUCCAUUGGCGUAAUGGUAACGCGUCUCCCUCCUAACGAGAAGACUGCGGGUUCGAGUCCCGUACGGAACG, 0.808.
For GUUCCGUUGGCGUAGUGGUAACGCGUCUCCCUCCUAAGGAGAAGACUGCGGGUUCGAGUCCGGUAUGGAACG, the yeast fitness was found to be 0.535.
Turning to GUUCCGUUGGCGUAAUGGUAACGCGUCUCCCUCCUAAGAAGAAGACUGCGGGUUCGAGUCCCGUACGGAGCG, the yeast fitness worked out at 0.871.
As for GUUCCGUUGGCGUAAUGCUAACCCGUCUCCCUCCUAAGAAGAAGACUGCGGGUUCGAGUCCCGUACGGAACG, the yeast fitness is not above 0.5.
Take GUUCCGUUGGCAUAAUGGUAACGCGUCUCCCUGCUCGGGAGAAAACUGCGGGUUCGAGUCCCGUACGGAACG: the yeast fitness is not above 0.5.
Consider GUUCGGUUGGCGUAAUGGUAACGCGUCUCCAUCCUACGGAGAAGACUACGGGUUCGACUCCCGUACGCAACG, for which the yeast fitness was not above 0.5.
Turning to GUUCCGAUGGCGUAAUGGUAACGCGUCUCCCUCCUAAGGAGAAGACUGCGGGUUCGAGACCCGUACGGAACG, the yeast fitness is 0.778.
For GAUCCGUUGGCGUAAUGGUAGCGCGUCUCCCUCCUAAGCAGAAGACUGCGGGUUCGAGUCCCGUACGGCACG, the yeast fitness is not above 0.5.
To GUUCCGUUGGCGUAAUGGUAACGCGUCUCCCUCCUAAGCAGAAGACUGCGGAUUCGAGUCCCGUACGAAACG belongs not above 0.5; to GUUCAGUCGGCGUAAUGGUAACGCGUUUCCCUCCUAAGGGGAAGACUGUGGGUUGGAGUCCCGUACGGAACG, not above 0.5.
GUUCCGUUGGCGUAAUGGUAACGCGUCUCCCUCUUAAGGAAAAGACUGCGGGUUCGAGUCCCGUACGGAACG: the yeast fitness worked out at 0.606.
In the case of GUUCCGUUGGCGUAAUGGUAACGCGUCUCCCUCCUAAGGAAAAGAGUACGGGUCUGAGUCCCGUACGGACCG it was 0.542; in that of GUUCCGUUGGCGUAAUGGUACCGCGUCUCCCUCCUAAGGAGAAGACUGCGGGUUCGAGUCCGGUCCGGAACG, not above 0.5.
GUUCCGUUAGCGUAAUGGUAUCGCGUCUCCCUCCUAAGGAGAAAACUGCGGGUUGGAGUCCCGUACGGAACG: the yeast fitness came out at 0.584.
GUUCCGCUGGCGUAAUGGUAACGCGUCUGCCUCCUAAGGAGAAGCCUGCGGGUUCGAGUCCGGUCCGGAACG: the yeast fitness was not above 0.5.
With GUUCCGUUGGCGUAAUGGUAACGCGUCUCCGUUCUAAGGAGAAGACUGCGGGUUCGAGUCUCGUACGGAACG, the yeast fitness was not above 0.5.
Consider GUCCCGUUGGCGUAAUGGUAACGCGUCUCAUUCCUAAGGAGAAGACUGCGGGUUCGAGUCCCGUACGGAACG, for which the yeast fitness was found to be 0.747.
In the case of GUUCCGUUGGCGUAAUGGUAACGCGUCUCCCUCCUAAGGAGAAGACUGCGGGUUCGAGUACCGUAGGGAACG it was 0.773; in that of GUUACGUUGGCGUAAUGCUAACGCGUCUCCCUCCUAAGGAGAAGACUGAGGCUUCGAGUCCCGUACGGAACG, not above 0.5; in that of GUUCCGUUGGCGUAAUGGUAACGCGUCUCCCUCCUAAGGAGAACACUGCGGGUUCGAGUCACGUACGGAACG, 0.583.
With GUUCAGUUGGCGUAAUGGUAACGCGUCUCCCGCCUAAGGAGAAGACUGCGGGUUCGAGUCCCGUACGGAACG, the yeast fitness is 0.584.
In the case of GUUCCGUUGGCGUAAUGGUAACGCGUCACCGUCCUAAGGAGAAGACUGCGGGUUCGGGUCCUGUACGGAACG it was not above 0.5.
As to GUUCCGUUGGCGUAAUGGUAACGUGUCUCCCUCCUAAGGAGAAGACUGCGGGUUCGAGUCCCGUACGAAUCG, the yeast fitness came out at 0.647.
Consider GUACCGUUGGCGUAAUGGUAACGCGUCUCCCUCCUAAGGAGAAGAGUGCGGGUUCGAGUCCCGUACGGAACG, for which the yeast fitness was determined as 0.982.
Turning to GUUCCGUUGGCGUACUGGUAACGCGUCACCCUCCUAAGGAGAAGACUGCGGGUUCGAGUCCCGUACGGAACG, the yeast fitness is 0.622.
On to GUUCCGCUGGCGUAAUGGUAACGCGUCUCCCUCCUAAGGAGGAGACUGCGGGUCCGAGUCCCGUACGGAACG, for which the yeast fitness stood at 0.549.
As to GUUCCGUUGGCGUAAUGGUAACGCGUCUGCCUCCAAAGGAGAAGACUGCGGGUUCGAGUCCCGCACGGAACG, the yeast fitness was not above 0.5.
In the case of GUUCCGUUGGCGUAAUGGUAACGCGUGUCCCUCCUAAGGAGAAGACUGCGGGUUCGAGUCCCGUUCGGAACG it was 0.713; in that of GUUCCGUUGGCGUAACGGUAACGCGUCUCCCUCCUAAGGAGAAGACUCCGGGUUCGCGUCCCGUACGGAACG, not above 0.5.
In the case of GUUCCGUUGGCGUAAUGGUAAUGCGUCCCCCUCUUAAGGCGAAGACUGCGGGUUCGAGUCCCGAACGGAACG it was 0.762; in that of GUUCCGUUGGCGUGAUGGUAACACGUCUCCCUCCUAAGGAGAAGACUGCGGGUGCGAGUCCCGUACGGAACG, not above 0.5.
In the case of GUUCCGUUGGCGUAAUGGUAACGCGUCUCCCUCCUAAGGAGAAGACCGCGGGUUCGGGUCCCGUUAGGCACG, the yeast fitness is not above 0.5.
Take GUUCCGUUGGCGUAAUGGUAACGCGUCUGCCUCCUAAGGAGAAGACUGCGGGUUCGAGUCCCGCACGGAACG: the yeast fitness stood at 0.688.
As for GUUCCGUUGGCGUAAUGGUAACGCGUCUCCCUCCUAAGGAGAAGACUGCGGGUUCGAGUAUCCUAUGGAACG, the yeast fitness is not above 0.5.
As to GUUCCGUUGGCGUAAUGAUAACGCGUCUCCCUCCUAAGGAGAAGACUGCGAGUUCGAGUCCCGUACGGAGCG, the yeast fitness was not above 0.5.
In the case of GUUCCGUUGGCGUGAUGGUAACGCGUCUCCCUCCUAAGGAGAAGACUGCGGGUUCGAGUCCCGUACGGGACG it was 0.821; in that of GUUCCGUUGGCGUAAUGGUAACGCGUUUCCCACCUAAGGAGAAGACUGCGGAUUCGAGUCCCGUAUCGAACG, not above 0.5.
GUUCCGUUGGCGUGAUGGUAACACGUCUCCCUCCUGAGGAGAAGACUGCGGGUUCGAGUCCCGUAUGGAACG: the yeast fitness is not above 0.5.
In the case of GUUCCGUUGGCGUAAUGGUAACGCGUCUCCCUCCUAAGGAGAAGACUACGGGUUCGAGUCCCGUGCGGAACG it was 0.981; in that of GUUCCGUUGGUGUAAUGGUAACGCGUCUCCCUUCUAAGGAGAAGACUGCGGGUUCGAGUCCCGUACGGAACG, 0.724.
GCUCCGUUGGCGUAAUGGUAACGCGUCUCCCUCCUAAGGAGAAGACUGCGGGUUCGAGUCUCGUACGAAACG: the yeast fitness was not above 0.5.
On to GUUCCGUUGGCGUAAUGGUAAUGCGUCUCCCUCCUAAGGGGAAGACUGCGGGUUCGAGUCCCCUACGGAACG, for which the yeast fitness was determined as 0.531.
To GUUCCGUUGGCGUGAUGGUAACGCGUCUCCCUCCUAACGAGAAGACUGCGGGUUCGAGUCCCGUACGGAACG belongs 0.787; to GUUCCGUUGGCGUAAUGGUAACGCGUCGCCCUCCUAAGGAGAAGAGUGUGGGUUCGAGUCCCGUACGGCACG, not above 0.5; to GUUCCGUUGGCGUAAUGGUAACGCGUCUCCCUCCUAAGGUGAAGACUGCGGGUUAGAGUCCCGUACGUAACG, not above 0.5.
